Assay results taken from ChEMBL document CHEMBL1177760, “Antioxidative activities of histidine containing caffeic acid-dipeptides” (Bioorg Med Chem Lett, 2010).

How the values were obtained:
[1] = test system: Radical scavenging activity; assay: Antioxidant activity assessed as DPPH free radical scavenging activity at 25 uM after 20 mins relative to control; assay type: functional
Summary of the method: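 DPPH radical scavenging run in methanol and in acetate-buffered (pH 5.5) methanol; antioxidant:DPPH molar ratio 0.25; triplicate, repeated five times; mean ± standard error.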

[2] = Antioxidant activity against lipid peroxidation at 90 uM after 10 hrs by ferric thiocyanate method relative to control; assay type: functional
Summary of the method: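 Linoleic acid (>99%) emulsified with Tween 20, biphasic autoxidation system; each antioxidant at 90 µM final, held at 50 °C in the dark; lipid peroxidation read by ferric thiocyanate absorbance at 10 h, expressed as percent inhibition (%Pi) against untreated control; triplicate, mean ± standard error.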

[3] = biological target: Xanthine dehydrogenase/oxidase (Homo sapiens, UniProt P47989); assay: Inhibition of xanthine oxidase after 15 mins; conditions: 0.25 h
Summary of the method: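 Xanthine oxidase inhibition with test agent at 0.1 mM; triplicate, mean ± standard error.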

Xanthine dehydrogenase/oxidase, sequence (P47989 whole entry): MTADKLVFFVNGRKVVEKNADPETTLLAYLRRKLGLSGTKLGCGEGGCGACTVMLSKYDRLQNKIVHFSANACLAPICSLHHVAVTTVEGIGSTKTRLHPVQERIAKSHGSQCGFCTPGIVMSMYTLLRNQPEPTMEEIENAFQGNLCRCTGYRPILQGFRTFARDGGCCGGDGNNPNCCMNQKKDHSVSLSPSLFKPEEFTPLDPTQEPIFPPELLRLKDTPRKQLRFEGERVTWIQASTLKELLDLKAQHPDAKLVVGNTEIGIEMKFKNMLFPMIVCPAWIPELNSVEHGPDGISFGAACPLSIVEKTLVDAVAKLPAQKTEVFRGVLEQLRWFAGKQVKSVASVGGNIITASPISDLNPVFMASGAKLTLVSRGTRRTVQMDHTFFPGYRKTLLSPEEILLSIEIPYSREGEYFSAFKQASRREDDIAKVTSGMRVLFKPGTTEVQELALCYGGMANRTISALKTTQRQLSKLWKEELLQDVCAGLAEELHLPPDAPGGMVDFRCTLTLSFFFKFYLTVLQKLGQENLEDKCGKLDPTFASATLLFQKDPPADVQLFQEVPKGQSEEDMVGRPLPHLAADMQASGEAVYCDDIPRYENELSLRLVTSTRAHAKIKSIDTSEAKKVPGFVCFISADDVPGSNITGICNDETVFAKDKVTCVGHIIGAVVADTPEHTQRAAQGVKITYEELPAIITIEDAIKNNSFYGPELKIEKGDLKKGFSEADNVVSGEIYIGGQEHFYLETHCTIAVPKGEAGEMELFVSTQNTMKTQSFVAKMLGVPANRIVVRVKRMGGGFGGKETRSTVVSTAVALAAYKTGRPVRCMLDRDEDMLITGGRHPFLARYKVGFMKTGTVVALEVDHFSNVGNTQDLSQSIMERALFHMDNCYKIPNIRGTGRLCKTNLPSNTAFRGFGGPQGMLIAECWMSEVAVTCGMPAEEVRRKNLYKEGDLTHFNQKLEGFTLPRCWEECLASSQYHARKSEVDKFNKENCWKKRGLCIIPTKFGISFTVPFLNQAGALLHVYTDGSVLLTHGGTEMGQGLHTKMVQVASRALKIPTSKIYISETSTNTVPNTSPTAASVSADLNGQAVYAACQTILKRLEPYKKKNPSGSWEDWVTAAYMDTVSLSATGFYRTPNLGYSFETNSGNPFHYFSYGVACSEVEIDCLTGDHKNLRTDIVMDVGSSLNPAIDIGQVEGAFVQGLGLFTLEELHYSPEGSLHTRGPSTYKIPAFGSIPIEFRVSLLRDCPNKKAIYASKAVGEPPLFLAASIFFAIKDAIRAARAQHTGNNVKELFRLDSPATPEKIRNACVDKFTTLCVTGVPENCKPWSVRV

NC(=O)[C@H](Cc1cnc[nH]1)NC(=O)[C@H](CC(=O)O)NC(=O)/C=C/c1ccc(O)c(O)c1
Activity [1]: 52%
Activity [2]: 82%

NC(=O)[C@H](Cc1cnc[nH]1)NC(=O)CCNC(=O)/C=C/c1ccc(O)c(O)c1
Activity [1]: 70%
Activity [2]: 64%

NCCCC[C@H](NC(=O)[C@H](Cc1cnc[nH]1)NC(=O)/C=C/c1ccc(O)c(O)c1)C(N)=O
Activity [1]: 54%
Activity [2]: 76%

O=C(O)/C=C/c1ccc(O)c(O)c1
Activity [1]: 47%

NC(=O)[C@@H]1CCCN1C(=O)[C@H](Cc1cnc[nH]1)NC(=O)/C=C/c1ccc(O)c(O)c1
Activity [2]: 61%

COc1ccc(O)c(C(C)(C)C)c1.COc1ccc(O)cc1C(C)(C)C
Activity [1]: 62%
Activity [2]: 86%

NC(=O)[C@H](Cc1cnc[nH]1)NC(=O)[C@H](Cc1ccccc1)NC(=O)/C=C/c1ccc(O)c(O)c1
Activity [1]: 59%
Activity [2]: 80%

NC(=O)[C@H](Cc1ccccc1)NC(=O)/C=C/c1ccc(O)c(O)c1
Activity [1]: 51%
Activity [2]: 73%

NC(=O)[C@H](CS)NC(=O)[C@H](Cc1cnc[nH]1)NC(=O)/C=C/c1ccc(O)c(O)c1
Activity [2]: 79%

NC(=O)CCNC(=O)[C@H](Cc1cnc[nH]1)NC(=O)/C=C/c1ccc(O)c(O)c1
Activity [2]: 71%

NC(=O)[C@H](Cc1cnc[nH]1)NC(=O)[C@H](CS)NC(=O)/C=C/c1ccc(O)c(O)c1
Activity [2]: 84%

NCCCC[C@H](NC(=O)/C=C/c1ccc(O)c(O)c1)C(=O)N[C@@H](Cc1cnc[nH]1)C(N)=O
Activity [1]: 65%
Activity [2]: 84%

NC(=O)[C@H](CO)NC(=O)[C@H](Cc1cnc[nH]1)NC(=O)/C=C/c1ccc(O)c(O)c1
Activity [2]: 71%

NC(=O)[C@H](Cc1cnc[nH]1)NC(=O)[C@H](CO)NC(=O)/C=C/c1ccc(O)c(O)c1
Activity [2]: 83%

NC(=O)[C@H](Cc1cnc[nH]1)NC(=O)[C@H](Cc1cnc[nH]1)NC(=O)/C=C/c1ccc(O)c(O)c1
Activity [2]: 80%

C[C@H](NC(=O)/C=C/c1ccc(O)c(O)c1)C(=O)N[C@@H](Cc1cnc[nH]1)C(N)=O
Activity [2]: 84%

C[C@H](NC(=O)[C@H](Cc1cnc[nH]1)NC(=O)/C=C/c1ccc(O)c(O)c1)C(N)=O
Activity [2]: 66%

NC(=O)[C@H](Cc1cnc[nH]1)NC(=O)[C@@H]1CCCN1C(=O)/C=C/c1ccc(O)c(O)c1
Activity [1]: 71%
Activity [2]: 87%
inhibition (INH) [3]: 52%

NC(=O)[C@H](Cc1ccccc1)NC(=O)[C@H](Cc1cnc[nH]1)NC(=O)/C=C/c1ccc(O)c(O)c1
Activity [2]: 72%

NC(=O)[C@H](CC(=O)O)NC(=O)[C@H](Cc1cnc[nH]1)NC(=O)/C=C/c1ccc(O)c(O)c1
Activity [1]: 49%
Activity [2]: 73%
